Results taken from ChEMBL document CHEMBL3097989, “Antimicrobial activity of de novo designed cationic peptides against multi-resistant clinical isolates” (Eur J Med Chem, 2014).
Where a SMILES comes first, the peptide text is derived from it.

How the values were obtained:
Assay type in all cases: functional
[1] = system: Enterococcus faecium; assay: Antibacterial activity against Enterococcus faecium M2481 clinical isolate expressing vanB gene by microdilution test
Method in brief: (§1)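 MIC by standard broth microdilution following CLSI recommendations, in Mueller Hinton broth supplemented with Ca²⁺ (20-25mg/L) and Mg²⁺ (10-12.5mg/L); peptides tested against a panel of multi-resistant clinical isolates plus ATCC reference strains.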

[2] = system: Pseudomonas aeruginosa; assay: Antibacterial activity against Pseudomonas aeruginosa M7712 clinical isolate expressing blaSPM gene by microdilution test
Method in brief: (§2)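 MIC by standard broth microdilution following CLSI recommendations, in Mueller Hinton broth supplemented with Ca²⁺ (20-25 mg/L) and Mg²⁺ (10-12.5 mg/L); ATCC reference strains included in the panel.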

[3] = system: Enterococcus faecalis; assay: Antibacterial activity against Enterococcus faecalis M4449 clinical isolate expressing vanA gene by microdilution test; method in brief: as §1
[4] = system: Staphylococcus saprophyticus; assay: Antibacterial activity against Staphylococcus saprophyticus M4070 clinical isolate expressing mecA gene by microdilution test; method in brief: as §2
[5] = system: Acinetobacter sp.; assay: Antibacterial activity against Acinetobacter sp. M7489 clinical isolate expressing blaOXA-51 and blaTEM gene by microdilution test; method in brief: as §1
[6] = system: Escherichia coli; assay: Antibacterial activity against Escherichia coli M7859 clinical isolate expressing blaCIT gene by microdilution test; method in brief: as §1
[7] = system: Staphylococcus cohnii; assay: Antibacterial activity against Staphylococcus cohnii M6767 clinical isolate expressing mecA gene by microdilution test; method in brief: as §2
[8] = system: Staphylococcus aureus; assay: Antibacterial activity against Staphylococcus aureus P28 clinical isolate expressing ermA gene by microdilution test; method in brief: as §2
[9] = system: Staphylococcus aureus; assay: Antibacterial activity against Staphylococcus aureus P204 clinical isolate expressing ermA gene by microdilution test; method in brief: as §2
[10] = system: Escherichia coli; assay: Antibacterial activity against Escherichia coli ATCC 25922 by microdilution test; method in brief: as §1
[11] = system: Klebsiella pneumoniae; assay: Antibacterial activity against Klebsiella pneumoniae M9310 clinical isolate expressing blaCTX-M-2, blaTEM-1 and blaSHV-1 gene by microdilution test; method in brief: as §1
[12] = system: Staphylococcus aureus; assay: Antibacterial activity against Staphylococcus aureus M4046 clinical isolate expressing mecA gene by microdilution test; method in brief: as §2
[13] = system: Staphylococcus epidermidis; assay: Antibacterial activity against Staphylococcus epidermidis M2919 clinical isolate expressing mecA gene by microdilution test; method in brief: as §2
[14] = system: Acinetobacter sp.; assay: Antibacterial activity against Acinetobacter sp. M5179 clinical isolate expressing blaOXA-51 gene by microdilution test; method in brief: as §1
[15] = system: Pseudomonas aeruginosa; assay: Antibacterial activity against Pseudomonas aeruginosa M7907 clinical isolate expressing blaPER gene by microdilution test; method in brief: as §2
[16] = system: Staphylococcus epidermidis; assay: Antibacterial activity against Staphylococcus epidermidis M2923 by microdilution test; method in brief: as §2
[17] = system: Klebsiella pneumoniae; assay: Antibacterial activity against Klebsiella pneumoniae M9170 clinical isolate expressing blaOXA-GIII gene by microdilution test; method in brief: as §1
[18] = system: Klebsiella pneumoniae; assay: Antibacterial activity against Klebsiella pneumoniae M11245 clinical isolate expressing blaKPC-2 and blaPER-2 gene by microdilution test; method in brief: as §1
[19] = system: Escherichia coli; assay: Antibacterial activity against Escherichia coli M9209 clinical isolate expressing blaKPC-2 gene by microdilution test; method in brief: as §1
[20] = system: Escherichia coli; assay: Antibacterial activity against Escherichia coli M9884 by microdilution test; method in brief: as §1
[21] = system: Klebsiella pneumoniae; assay: Antibacterial activity against Klebsiella pneumoniae M1803 clinical isolate expressing blaPER-2, blaCTX-M-2, blaTEM-1, blaSHV and blaOXA-9 gene by microdilution test; method in brief: as §1
[22] = system: Klebsiella pneumoniae; assay: Antibacterial activity against Klebsiella pneumoniae M5825 clinical isolate expressing blaGES-3 and blaCTX-M-2 gene by microdilution test; method in brief: as §1
[23] = system: Enterococcus faecium; assay: Antibacterial activity against Enterococcus faecium PZAP95 by microdilution test; method in brief: as §1
[24] = system: Enterococcus faecium; assay: Antibacterial activity against Enterococcus faecium M2664 clinical isolate expressing vanA gene by microdilution test; method in brief: as §1
[25] = system: Escherichia coli; assay: Antibacterial activity against Escherichia coli PLCA1 clinical isolate expressing blaCTX-M-2 and blaTEM-1 gene by microdilution test; method in brief: as §1
[26] = system: Staphylococcus haemolyticus; assay: Antibacterial activity against Staphylococcus haemolyticus M2976 clinical isolate expressing mecA gene by microdilution test; method in brief: as §2
[27] = system: Acinetobacter sp.; assay: Antibacterial activity against Acinetobacter sp. M7978 clinical isolate expressing blaIMP-1 gene by microdilution test; method in brief: as §1
[28] = system: Pseudomonas aeruginosa; assay: Antibacterial activity against Pseudomonas aeruginosa M7723 clinical isolate expressing blaKPC-2 gene by microdilution test; method in brief: as §2
[29] = system: Acinetobacter sp.; assay: Antibacterial activity against Acinetobacter sp. M9665 clinical isolate expressing blaOXA-51 gene by microdilution test; method in brief: as §1
[30] = system: Enterococcus faecalis; assay: Antibacterial activity against Enterococcus faecalis M6383 clinical isolate expressing vanA gene by microdilution test; method in brief: as §1
[31] = system: Escherichia coli; assay: Antibacterial activity against Escherichia coli PNEU23 clinical isolate expressing blaOXA-GIII and blaTEM-1 gene by microdilution test; method in brief: as §1
[32] = system: Enterococcus gallinarum; assay: Antibacterial activity against Enterococcus gallinarum M2685 clinical isolate expressing vanC1 and vanA gene by microdilution test; method in brief: as §1
[33] = system: Escherichia coli; assay: Antibacterial activity against Escherichia coli M5306 clinical isolate expressing blaPER-2, blaCTX-M-2 and blaTEM-1 gene by microdilution test; method in brief: as §1
[34] = system: Staphylococcus saprophyticus; assay: Antibacterial activity against Staphylococcus saprophyticus M2981 clinical isolate expressing mecA gene by microdilution test; method in brief: as §2
[35] = system: Enterococcus faecalis; assay: Antibacterial activity against Enterococcus faecalis M6983 clinical isolate expressing vanA gene by microdilution test; method in brief: as §1
[36] = system: Enterococcus faecalis; assay: Antibacterial activity against Enterococcus faecalis M6534 clinical isolate expressing vanB gene by microdilution test; method in brief: as §1
[37] = system: Escherichia coli; assay: Antibacterial activity against Escherichia coli PCOS15 clinical isolate expressing blaPER-2 and blaTEM-1 gene by microdilution test; method in brief: as §1
[38] = system: Klebsiella pneumoniae; assay: Antibacterial activity against Klebsiella pneumoniae M13540 clinical isolate expressing blaKPC-2 gene by microdilution test; method in brief: as §1
[39] = system: Acinetobacter sp.; assay: Antibacterial activity against Acinetobacter sp. PFAV1 clinical isolate expressing blaOXA-51, blaOXA-58 and blaPER gene by microdilution test; method in brief: as §1
[40] = system: Staphylococcus aureus; assay: Antibacterial activity against Staphylococcus aureus M2832 clinical isolate expressing mecA gene by microdilution test; method in brief: as §2
[41] = system: Staphylococcus aureus; assay: Antibacterial activity against Staphylococcus aureus P239 clinical isolate expressing ermC gene by microdilution test; method in brief: as §2
[42] = system: Pseudomonas aeruginosa; assay: Antibacterial activity against Pseudomonas aeruginosa M7525 clinical isolate expressing blaSPM gene by microdilution test; method in brief: as §2
[43] = system: Pseudomonas aeruginosa; assay: Antibacterial activity against Pseudomonas aeruginosa PCOS12 by microdilution test; method in brief: as §2
[44] = system: Staphylococcus warneri; assay: Antibacterial activity against Staphylococcus warneri M6823 clinical isolate expressing mecA gene by microdilution test; method in brief: as §2
[45] = system: Klebsiella pneumoniae; assay: Antibacterial activity against Klebsiella pneumoniae M9885 clinical isolate expressing blaKPC-2 gene by microdilution test; method in brief: as §1
[46] = system: Staphylococcus epidermidis; assay: Antibacterial activity against Staphylococcus epidermidis M2931 by microdilution test; method in brief: as §2
[47] = system: Staphylococcus haemolyticus; assay: Antibacterial activity against Staphylococcus haemolyticus M3014 by microdilution test; method in brief: as §2
[48] = system: Klebsiella pneumoniae; assay: Antibacterial activity against Klebsiella pneumoniae M9375 clinical isolate expressing blaCTX-M-2, blaTEM-1 and blaSHV-1 gene by microdilution test; method in brief: as §1
[49] = system: Pseudomonas aeruginosa; assay: Antibacterial activity against Pseudomonas aeruginosa M5470 by microdilution test; method in brief: as §2
[50] = system: Staphylococcus aureus; assay: Antibacterial activity against Staphylococcus aureus M6276 clinical isolate expressing ermA and lnuA gene by microdilution test; method in brief: as §2
[51] = system: Enterococcus gallinarum; assay: Antibacterial activity against Enterococcus gallinarum M2723 clinical isolate expressing vanC1 and vanA gene by microdilution test; method in brief: as §1
[52] = system: Enterococcus faecium; assay: Antibacterial activity against Enterococcus faecium M2304 clinical isolate expressing vanA gene by microdilution test; method in brief: as §1

Compound: CC[C@H](C)[C@H](N)C(=O)N[C@@H](CC(C)C)C(=O)N[C@@H](CCCNC(=N)N)C(=O)N[C@@H](Cc1c[nH]c2ccccc12)C(=O)N1CCC[C@H]1C(=O)N[C@@H](Cc1c[nH]c2ccccc12)C(=O)N[C@@H](Cc1c[nH]c2ccccc12)C(=O)N1CCC[C@H]1C(=O)N[C@@H](Cc1c[nH]c2ccccc12)C(=O)N[C@@H](CCCNC(=N)N)C(=O)N[C@@H](CCCNC(=N)N)C(=O)N[C@@H](CCCCN)C(N)=O.Cl.Cl.Cl.Cl.Cl [OMIGANAN PENTAHYDROCHLORIDE] (H-ILRWPWWPWRRK-NH2)
- MIC90 [1]: 16 µg/mL
- MIC90 [2]: 512 µg/mL
- MIC90 [3]: 128 µg/mL
- MIC90 [4]: 8 µg/mL
- MIC90 [5]: 8 µg/mL
- MIC90 [6]: 64 µg/mL
- MIC90 [7]: 4 µg/mL
- MIC90 [8]: 32 µg/mL
- MIC90 [9]: 64 µg/mL
- MIC90 [10]: 64 µg/mL
- MIC90 [11]: 64 µg/mL
- MIC90 [12]: 32 µg/mL
- MIC90 [13]: 8 µg/mL
- MIC90 [14]: 32 µg/mL
- MIC90 [15]: 128 µg/mL
- MIC90 [16]: 8 µg/mL
- MIC90 [17]: 128 µg/mL
- MIC90 [18]: 32 µg/mL
- MIC90 [19]: 64 µg/mL
- MIC90 [20]: 64 µg/mL
- MIC90 [21]: 1020 µg/mL
- MIC90 [22]: 64 µg/mL
- MIC90 [23]: 16 µg/mL
- MIC90 [24]: 8 µg/mL
- MIC90 [25]: 64 µg/mL
- MIC90 [26]: 4 µg/mL
- MIC90 [27]: 16 µg/mL
- MIC90 [28]: 256 µg/mL
- MIC90 [29]: 4 µg/mL
- MIC90 [30]: 128 µg/mL
- MIC90 [31]: 32 µg/mL
- MIC90 [32]: 16 µg/mL
- MIC90 [33]: 64 µg/mL
- MIC90 [34]: 8 µg/mL
- MIC90 [35]: 128 µg/mL
- MIC90 [36]: 256 µg/mL
- MIC90 [37]: 64 µg/mL
- MIC90 [38]: 256 µg/mL
- MIC90 [39]: 16 µg/mL
- MIC90 [40]: 64 µg/mL
- MIC90 [41]: 32 µg/mL
- MIC90 [42]: 512 µg/mL
- MIC90 [43]: 512 µg/mL
- MIC90 [44]: 8 µg/mL
- MIC90 [45]: 256 µg/mL
- MIC90 [46]: 16 µg/mL
- MIC90 [47]: 4 µg/mL
- MIC90 [48]: 32 µg/mL
- MIC90 [49]: 512 µg/mL
- MIC90 [50]: 32 µg/mL
- MIC90 [51]: 16 µg/mL
- MIC90 [52]: 4 µg/mL
